Results as given in paper PMC10639087 (Science signaling, 2023).

Legend:
[1] = target: T1, JPT2 (Jupiter microtubule-associated homolog 2) (Homo sapiens, UniProt Q9H910); assay: biolayer interferometry, biotinylated protein on streptavidin sensor; format: binding
T1 sequence (Q9H910 1-190): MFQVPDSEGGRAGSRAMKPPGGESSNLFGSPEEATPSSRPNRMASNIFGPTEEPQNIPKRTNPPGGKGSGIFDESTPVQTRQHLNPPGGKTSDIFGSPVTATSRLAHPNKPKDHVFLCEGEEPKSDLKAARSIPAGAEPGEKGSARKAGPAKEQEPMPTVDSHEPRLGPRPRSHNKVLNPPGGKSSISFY
Outline: (§1)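 Recombinant human protein, expressed in E. coli BL21 Star (DE3) as an N-terminal 6xHis-GST-TEV fusion, was biotinylated (NHS-LC-biotin) and moved into 110 mM KCl, 10 mM NaCl, 20 mM Hepes pH 7.2 with 1% BSA. SAX sensors were equilibrated 30 s, loaded with 70 nM bait for 15 s, and re-equilibrated 60 s. They were exposed to NAADP (1:2 serial dilutions, 500 to 15.6 nM), then dissociated 210 to 300 s.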

[2] = target: T2, LSM12 (like-Sm protein 12) (Homo sapiens, UniProt Q3MHD2); assay: […]-NAADP displacement, PVDF filter binding
T2 sequence (Q3MHD2 whole entry): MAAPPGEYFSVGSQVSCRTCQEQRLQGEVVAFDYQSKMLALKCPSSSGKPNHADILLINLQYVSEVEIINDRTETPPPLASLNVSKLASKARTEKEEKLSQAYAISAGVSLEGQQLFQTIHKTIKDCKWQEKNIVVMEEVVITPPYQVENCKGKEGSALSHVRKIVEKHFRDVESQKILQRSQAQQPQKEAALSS

[3] = target: T2, LSM12 (like-Sm protein 12); assay: biolayer interferometry, biotinylated protein on streptavidin sensor; format: binding
Outline: as §1

[4] = target: T1, JPT2 (Jupiter microtubule-associated homolog 2); assay: […]-NAADP displacement, PVDF filter binding

| Kd [1] [nM] | IC50 [2] [nM] | Kd [3] [nM] | IC50 [4] [nM] | SMILES |
| --- | --- | --- | --- | --- |
| 5.71 ± 1.8 | 0.703 ± 0.1 | 2.03 ± 0.41 | 1.09 ± 0.1 | Nc1ncnc2c1ncn2[C@@H]1O[C@H](COP(=O)(O)OP(=O)(O)OC[C@H]2O[C@@H]([n+]3cccc(C(=O)O)c3)[C@H](O)[C@@H]2O)[C@@H](O)[C@H]1OP(=O)(O)O [NAADP] |
| 52.9 ± 8.6 | 40.3 ± 25 | 126 ± 35.6 | 15.9 ± 4 | NC(=O)c1ccc[n+]([C@@H]2O[C@H](COP(=O)(O)OP(=O)(O)OC[C@H]3O[C@@H](n4cnc5c(N)ncnc54)[C@H](OP(=O)(O)O)[C@@H]3O)[C@@H](O)[C@H]2O)c1 [NADP] |
